Laboratory results from ChEMBL document CHEMBL4219038, “1-Thiazol-2-yl-N-3-methyl-1H-pyrozole-5-carboxylic acid derivatives as antitumor agents” (Bioorg Med Chem Lett, 2017).
Values after ≈ are worked out from the molar mass of the structure shown. Active and inactive are the calls of the source. The calls are words filed in the database; no cut-off is given here.

Legend:
SU-DHL10 = assay: Antiproliferative activity against human SU-DHL10 cells; type: functional, cell-based
[1] = Antiproliferative activity against human TC71 cells; type: functional, cell-based; settings: TC-71
HCT-116 [2] = assay: Antiproliferative activity against human HCT116 cells; type: functional, cell-based
A2780 = assay: Antiproliferative activity against human A2780 cells; type: functional, cell-based
NCI-H460 = assay: Antiproliferative activity against human NCI-H460 cells; type: functional, cell-based
[3] = Antiproliferative activity against human […] cells; type: functional, cell-based
MIA PaCa-2 = assay: Antiproliferative activity against human MIAPaCa2 cells; type: functional, cell-based
MCF-10A = assay: Antiproliferative activity against human MCF10A cells; type: cell-based
HCT-116 [4] = assay: Induction of quiescence in human HCT116 cells by high content cell imaging studies; type: functional, cell-based
HCT-116 [5] = assay: Cell cycle arrest in human HCT116 cells assessed as reduction in cell levels at S-phase at 0.001 to 10 uM after 24 hrs EdU-staining based high content imaging analysis; type: functional
How it was run: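 HCT-116 cells plated on poly-lysine-coated plates overnight, then treated 24 h with compound (DMSO stock diluted into McCoy's medium with 10% FBS). EdU labelling of newly synthesized DNA, 4% formaldehyde fixation, then high-content imaging in three fluorescent channels for total cell count, DNA content and S-phase cells. Means of three biological replicates, SEM.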

[6] = Kinetic solubility of the compound in PBS buffer at pH 7.4; type: physicochemical; settings: read-out: Kinetic_solubility
How it was run: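 Kinetic solubility measured in PBS buffer, pH 7.4.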

[7] = Cmax in po dosed mouse; type: ADME, organism-based; design: route oral; settings: in vivo
[8] = AUC (0 to infinity) in po dosed mouse; type: ADME, organism-based; design: route oral, time infinity; settings: in vivo
[9] = Oral bioavailability in mouse; type: ADME, organism-based; settings: in vivo
[10] = Half life in iv dosed mouse; type: ADME, organism-based; settings: in vivo
[11] = Cmax in mouse at 2.5 mg/kg; type: ADME, organism-based; design: dose 2.5 mg/kg; settings: in vivo
[12] = Cmax in mouse at 10 mg/kg; type: ADME, organism-based; design: dose 10 mg/kg; settings: in vivo
[13] = Cmax in mouse at 100 mg/kg; type: ADME, organism-based; design: dose 100 mg/kg; settings: in vivo
[14] = AUC (0 to infinity) in mouse at 2.5 mg/kg; type: ADME, organism-based; design: dose 2.5 mg/kg, time infinity; settings: in vivo
[15] = AUC (0 to infinity) in mouse at 10 mg/kg; type: ADME, organism-based; design: dose 10 mg/kg, time infinity; settings: in vivo
[16] = AUC (0 to infinity) in mouse at 100 mg/kg; type: ADME, organism-based; design: dose 100 mg/kg, time infinity; settings: in vivo
[17] = MRT in mouse at 10 mg/kg, po; type: ADME, organism-based; settings: in vivo
[18] = MRT in mouse at 50 mg/kg, po; type: ADME, organism-based; settings: in vivo
Mus musculus [19] = assay: Ratio of AUC (0 to infinity) in mouse at 2.5 mg/kg, po to Cmax in mouse at 10 mg/kg, po; type: ADME, organism-based; settings: in vivo
Mus musculus [20] = assay: Ratio of AUC (0 to infinity) in mouse at 2.5 mg/kg, po to Cmax in mouse at 50 mg/kg, po; type: ADME, organism-based; settings: in vivo
[21] = Toxicity in J:Nu mouse assessed as maximum tolerated dose at 10 to 120 mg/kg, po qd for 13 days; type: organism-based; settings: in vivo
Mus musculus [22] = assay: Toxicity in J:Nu mouse assessed as induction of adverse effects at 10 to 120 mg/kg, po qd for 13 days; type: organism-based; settings: in vivo, 312 h
How it was run: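 Oral once-daily dosing of J:Nu female mice (N = 4 per group) at 10, 30 and 60 mg/kg for 7 days. The 30 and 60 mg/kg groups were escalated to 90 and 120 mg/kg on days 8–13. Clinical signs and body weights were recorded every day.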

Mus musculus [23] = assay: Toxicity in J:Nu mouse assessed as changes in organ weight at 60 mg/kg, po qd for 7 days followed by 120 mg/kg, po qd for 5 days from day 8 to 13 measured 48 hrs after post last dose by pathology analysis; type: organism-based; settings: in vivo
How it was run: (§1)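 In J:Nu female mice (N = 4 per group), dosing was oral once daily at 30 or 60 mg/kg in 5% NMP/10% PEG-400/15% Solutol/70% D5W for 7 days. Doses were then raised to 90 or 120 mg/kg respectively on days 8–13. Clinical signs and body weights were recorded daily. Gross pathology, with spleen and liver weights, was done 48 h after the last dose.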

Mus musculus [24] = assay: Toxicity in J:Nu mouse assessed as organ damage at 60 mg/kg, po qd for 7 days followed by 120 mg/kg, po qd for 5 days from day 8 to 13 measured 48 hrs after post last dose by pathology analysis; type: organism-based; settings: in vivo; how it was run: as §1
[25] = Plasma concentration (7 hrs) in J:Nu mouse at 10 mg/kg, po qd for 7 days measured on day 1; type: ADME, organism-based
How it was run: (§2)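 J:Nu female mice, N = 4 per group, dosed orally once daily at 10, 30 or 60 mg/kg in 5% NMP, 10% PEG-400, 15% Solutol, 70% D5W. Blood was sampled every other day, alternating Cmax and predose draws. Plasma concentration was taken 7 h after dosing.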

[26] = Plasma concentration (7 hrs) in J:Nu mouse at 30 mg/kg, po qd for 7 days measured on day 1; type: ADME, organism-based; how it was run: as §2
[27] = Plasma concentration (7 hrs) in J:Nu mouse at 60 mg/kg, po qd for 7 days measured on day 1; type: ADME, organism-based; how it was run: as §2
[28] = Plasma concentration (7 hrs) in J:Nu mouse at 10 mg/kg, po qd for 7 days measured on day 5; type: ADME, organism-based; how it was run: as §2
[29] = Plasma concentration (7 hrs) in J:Nu mouse at 60 mg/kg, po qd for 7 days measured on day 5; type: ADME, organism-based; how it was run: as §2
[30] = Cmax in J:Nu mouse plasma at 30 mg/kg, po qd for 7 days followed by 90 mg/kg, po qd for 5 days from day 8 to 13; type: ADME, organism-based; design: dose 30 mg/kg, route oral
How it was run: (§3)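 J:Nu female mice, N = 4 per group, dosed orally once daily at 10, 30 or 60 mpk in 5% NMP, 10% PEG-400, 15% Solutol, 70% D5W. The 30 and 60 mpk groups were raised to 90 and 120 mpk from day 8 to 13.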

[31] = Cmax in J:Nu mouse plasma at 60 mg/kg, po qd for 7 days followed by 120 mg/kg, po qd for 5 days from day 8 to 13; type: ADME, organism-based; design: dose 60 mg/kg, route oral; how it was run: as §3
[32] = Dose normalized Cmax in J:Nu mouse plasma at 30 mg/kg, po qd for 7 days followed by 90 mg/kg, po qd for 5 days from day 8 to 13; type: ADME, organism-based; settings: in vivo; how it was run: as §3
[33] = Dose normalized Cmax in J:Nu mouse plasma at 60 mg/kg, po qd for 7 days followed by 120 mg/kg, po qd for 5 days from day 8 to 13; type: ADME, organism-based; settings: in vivo; how it was run: as §3
[34] = AUC (0 to infinity) in J:Nu mouse plasma at 30 mg/kg, po qd for 7 days followed by 90 mg/kg, po qd for 5 days from day 8 to 13; type: ADME, organism-based; design: dose 30 mg/kg, route oral, time infinity; how it was run: as §3
[35] = AUC (0 to infinity) in J:Nu mouse plasma at 60 mg/kg, po qd for 7 days followed by 120 mg/kg, po qd for 5 days from day 8 to 13; type: ADME, organism-based; design: dose 60 mg/kg, route oral, time infinity; how it was run: as §3
[36] = Dose normalized AUC (0 to infinity) in J:Nu mouse plasma at 30 mg/kg, po qd for 7 days followed by 90 mg/kg, po qd for 5 days from day 8 to 13; type: ADME, organism-based; settings: in vivo; how it was run: as §3

`Cc1nn(-c2nc(-c3ccc(Cl)c(Cl)c3)c(SC(C)C)s2)c(C(=O)O)c1-c1cc(Cl)cc(Cl)c1` showed an IC50 (SU-DHL10) of 430 nM, an IC50 [1] of 290 nM and an IC50 (HCT-116 [2]) of 600 nM. For the same compound, the IC50 (A2780) was 290 nM, the IC50 (NCI-H460) was 330 nM and the IC50 [3] was 1570 nM. For the same compound, the IC50 (MIA PaCa-2) was 320 nM, the IC50 (MCF-10A) was 35000 nM and the Activity (HCT-116 [4]) was “Active”. The Activity (HCT-116 [5]) was “Active”, the solubility kinetic [6] was 40.2 µM (≈ 23 µg/mL) and the Cmax [7] was 1320 ng/mL. It also gave an AUC(0-inf) [8] of 25.8 µg·h/mL, a bioavailability [9] of 48.4% and a half-life [10] of 8 h. The Cmax [11] was 1320 ng/mL, the Cmax [12] was 15700 ng/mL and the Cmax [13] was 131000 ng/mL. For the same compound, the AUC(0-inf) [14] was 25.8 µg·h/mL, the AUC(0-inf) [15] was 257 µg·h/mL and the AUC(0-inf) [16] was 2120 µg·h/mL. For the same compound, the MRT [17] was 10.1 h, the MRT [18] was 9.3 h and the Ratio (Mus musculus [19]) was 10. For the same compound, the Ratio (Mus musculus [20]) was 8.7, the MTD at 312 h [21] was 90 mg/kg and the Activity (Mus musculus [22]) was “Non-Toxic”. For the same compound, the Activity (Mus musculus [23]) was “Non-Toxic”, the Activity (Mus musculus [24]) was “Non-Toxic” and the concentration at 7 h [25] was 19700 ng/mL. For the same compound, the concentration at 7 h [26] was 63600 ng/mL, the concentration at 7 h [27] was 88800 ng/mL and the concentration at 7 h [28] was 18200 ng/mL. It also gave a concentration at 7 h [29] of 79800 ng/mL, a Cmax [30] of 134000 ng/mL and a Cmax [31] of 128000 ng/mL. It also gave a Cmax/dose [32] of 1494.3 ng/mL, a Cmax/dose [33] of 1066.5 ng/mL and an AUC(0-inf) [34] of 1490 µg·h/mL. For the same compound, the AUC(0-inf) [35] was 1540 µg·h/mL and the AUC/dose [36] was 16500 ng·kg·h/mL/mg.
